CHO parental Ca: ATP-evoked calcium signal inhibitors, parental CHO, primary screen, counter-screen for OX1R antagonist project, cell-based, fluorescence, Fluo-8 calcium dye. parental CHO-K1, ATP-induced calcium, Fluo-8 fluorescence. inhibition, % at 5.6 µM. actives 0.63% (n = 330,000). AID 463079, 2010;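 active = inhibition above that plate's mean sample inhibition plus 3 SD, cut at about 26% in these data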;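 note: 0% = ATP-challenged DMSO wells and 100% = DMSO wells without ATP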
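Assay system – parental CHO cells · Reagent – ATP stimulus · Detection – intracellular calcium via Fluo-8 no-wash fluorescent dye · Evaluation – percent inhibition of ATP-evoked calcium rise, normalized to controls · Controls – ATP wells versus no-ATP DMSO wells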
CHO-K1 Ca ag: counter-screen for M1 agonists: effect in parental CHO-K1 cells; Fluo-8 calcium fluorescence; scaled to maximal ATP response, vehicle zero; activation, % at 3 µM; actives 0.48% (n = 360,000); in the data active = activation above about 15%;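 note: untransfected CHO-K1 host cells lacking M1 receptor as counterscreen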
OX1R antag-1: antagonists of human orexin 1 receptor (OX1R); Orexin/Hypocretin receptor type 1 (Homo sapiens), O43613; actives 1.8% (n = 330,000); inhibition, % at 6.6 µM; OX1R-expressing cells, FRET antagonist read-out; in the data active = inhibition mostly above about 38%, no sharp cut-off; inactive = mostly below about 40%;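 note: 0% = agonist challenge alone and 100% = reference antagonist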
Target sequence (O43613 whole entry, looked up): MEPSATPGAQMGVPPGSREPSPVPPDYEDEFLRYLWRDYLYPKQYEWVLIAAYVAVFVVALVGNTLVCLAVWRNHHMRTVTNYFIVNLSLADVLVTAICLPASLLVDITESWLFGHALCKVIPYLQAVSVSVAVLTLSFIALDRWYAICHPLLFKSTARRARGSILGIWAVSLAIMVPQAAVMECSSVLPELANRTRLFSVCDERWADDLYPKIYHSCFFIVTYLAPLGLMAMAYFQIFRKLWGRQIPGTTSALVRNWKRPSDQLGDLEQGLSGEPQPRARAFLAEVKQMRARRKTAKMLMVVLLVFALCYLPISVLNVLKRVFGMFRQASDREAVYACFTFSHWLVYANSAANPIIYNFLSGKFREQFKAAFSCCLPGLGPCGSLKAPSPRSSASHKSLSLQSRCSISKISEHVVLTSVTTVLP
CHO-K1 Ca antag: M1 antagonist counterscreen hit in parental CHO-K1 cells | ATP-induced calcium, Fluo-8 fluorescence | actives 0.6% (n = 360,000) | inhibition, % at 3 µM;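 active = inhibition above a per-plate cutoff, the plate's mean sample inhibition plus 3 SD, cut at about 24% in these data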;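 note: 0% = DMSO plus EC80 ATP and 100% = DMSO alone without ATP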
CHO-K1 Ca PAM: nonselective calcium activators in parental CHO-K1 cells, primary screen, counter-screen for M1 PAM project, cell-based, Fluo-8 calcium fluorescence, full deck, 1536-well; ATP EC20; 0% at ATP EC20, 100% at ATP max; actives 0.02% (n = 360,000); activation, % at 3 µM; AID 602247, 2012;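 active = activation above the run cutoff, the mean activation of all test compounds plus 3 SD, cut at about 40% in these data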;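 note: peak over basal fluorescence ratio in a 140 s read after ATP addition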
OX1R antag-2: OX1R (HCRTR1) antagonists, primary screen, fluorescence, CHO/OX1R cells, Fluo-8 calcium, orexin A. Orexin/Hypocretin receptor type 1 (Homo sapiens), O43613. Fluo-8 calcium fluorescence. inhibition, % at 5 µM. actives 0.43% (n = 330,000). AID 434989, 2010;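 active = inhibition above its plate's threshold, mean inhibition of all tested compounds on the plate plus 3 SD, cut at about 37% in these data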;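 note: 0% = orexin A challenge wells and 100% = SB-334867-A antagonist wells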
Active calls of the source: *; . = not tested or not shown. Rows were chosen to be rich in hits. Some 2.9% of all compounds tested hit in one or more screens of this group.

SMILES	CHO parental Ca	CHO-K1 Ca ag	OX1R antag-1	CHO-K1 Ca antag	CHO-K1 Ca PAM	OX1R antag-2
N#CC1=C(N)NC(SCc2ccc(Br)cc2)=C(C#N)C12CCCCC2	45*	8	19	24*	5	5
Cc1cc(C)c(N=C2CCCN2Cc2ccccc2)c(C#N)c1	40*	-1	29	13	-4	8
O=C(NC1CCCCC1)c1ccc(-c2ccccc2)cc1	-28	0	19	-7	0	-11
COc1ccc(S(=O)(=O)N(C)c2ccc(C(=O)N3CCCC3)cc2)cc1	-10	2	9	-3	12	-12
Cc1ccc(C(=O)Nc2ncc([N+](=O)[O-])s2)cc1	12	11	54*	13	-4	2
Cc1ccc(OCCSc2nc3ccccc3n2CC(=O)O)cc1C	-12	0	43*	3	-8	-4
CC1(C)C(C=C(Cl)Cl)C1C(=O)Nc1ccc([N+](=O)[O-])cc1 (centres undefined)	50*	.	29	.	.	25
CCCCCCn1c(=O)[nH]c2nc3cc(N)c(C)cc3nc2c1=O	.	60*	.	29*	-10	.
O=C(O)c1cc(-c2ccccc2Cl)n(-c2cccc(Cl)c2)n1	-8	0	37*	-12	-8	13
CC(C)N(Cc1ccccc1)C(=O)COC(=O)c1ccc2ncsc2c1	-20	3	10	-10	0	-3
O=C(NC(Nc1nc2ccc([N+](=O)[O-])cc2s1)(C(F)(F)F)C(F)(F)F)c1cccnc1	6	9	59*	24*	13	-2
Cc1c(Cl)cccc1NC(=S)NCCC(c1ccccc1)c1ccccc1	1	1	28	24*	-5	-8
O=C(CNC(=O)c1ccc(Br)cc1)NCC(=O)OCC(=O)c1ccc(F)cc1	.	1	.	-5	4	.
O=C(NCCN1CCOCC1)c1ccc(NS(=O)(=O)c2cccc([N+](=O)[O-])c2)cc1	-9	1	52*	-2	-1	-8
Cc1cccc(C(=O)n2c(=S)nc3cc(C)ccn32)c1	-12	1	41*	-9	18	-6
c1cncc(-c2csc(-c3cccnc3)n2)c1	1	0	9	-3	8	-1
CN(C)S(=O)(=O)c1cccc(NC(=O)COC(=O)CCSc2ccc(Cl)cc2)c1	-2	6	14	-3	2	-13
CCOC(=O)C1CCN(Cc2c(O)ccc3ccccc23)CC1	-14	1	7	-13	10	-6
Cc1cc(C)c(O)c(-c2cc(C(=O)Nc3ccc(S(=O)(=O)N4CCOCC4)cc3)[nH]n2)c1	34*	1	24	19	1	40
O=C(O)C1CCC(Cn2c(SCc3cc(=O)n4cc(Cl)ccc4n3)nc3ccsc3c2=O)CC1 (centres undefined)	-9	0	17	4	8	-22
NC1=NC[C@H](Cc2ccccc2)N1CCCCC1CCCCC1	74*	4	-12	-3	17	75*
Cc1ccc(CSCC(=O)N2CCCC2)cc1	8	0	7	-7	20	-6
Oc1c(Br)cc(Br)cc1C=Nc1cccc2ncccc12	-4	0	54*	-5	4	-11
CCOc1ccc(NS(=O)(=O)c2ccc(C(=O)NCC3(N(C)C)CCCCC3)cc2)cc1	55*	19*	2	10	-3	20
CCN1CCN(c2ccc(Nc3ccnc4ccccc34)cc2)CC1	-7	0	30*	-3	-1	-16
SMILES	CHO parental Ca	CHO-K1 Ca ag	OX1R antag-1	CHO-K1 Ca antag	CHO-K1 Ca PAM	OX1R antag-2
c1ccc(CCNCCOc2ccccc2)cc1	-13	15*	9	6	2	-13
Cc1ccc(S(=O)(=O)Nc2ccc3nc(C)sc3c2)cc1	29	5	45	7	8	33
O=C(CN1C(=O)NC2(CCCC2)C1=O)NCCN1C(=O)S/C(=C\c2ccccc2F)C1=O	-22	0	51*	6	-19	-18
FC(F)C(F)(F)C(F)(F)C(F)(F)c1cc(-c2ccccc2)n[nH]1	87*	0	42*	-8	-8	53*
NC(=O)C1CCCN(C(=O)CN2C(=O)NC(c3ccccc3)(c3ccccc3)C2=O)C1 (centres undefined)	.	0	.	-3	-11	.
Cc1cc(C(=O)CSc2nn3c(=O)c(C(C)(C)C)nnc3s2)c(C)n1C	-7	0	10	-6	8	11
COc1ccccc1-n1c(=O)oc2ccc(Cl)cc2c1=O	-11	19*	58	-7	8	8
COc1ccc(CC(=O)NC(C)c2ccc(S(N)(=O)=O)cc2)cc1S(=O)(=O)N1CCOCC1 (centres undefined)	-1	5	23	-4	15	-10
CCOC(=O)C1=CCN(S(=O)(=O)c2ccc(C)cc2)C1c1cccc(Cl)c1 (centres undefined)	.	-1	.	29*	-4	.
O=C(OCCNc1nc(-c2ccccc2)nc2ccccc12)c1cccnc1	-5	4	48*	1	3	-21
Cc1ccc(C(=O)OCC(=O)NC(=O)NCc2ccccc2)cc1C	4	0	1	-10	-6	-8
COc1ccc(/C=C2/SC(=S)N(CCCC(=O)Nc3ccc(O)cc3)C2=O)cc1OC	-1	0	54*	10	-31	-11
O=S(=O)(Nc1nc2ccccc2nc1NCc1ccco1)c1ccc(Cl)cc1	-16	5	53	0	6	-11
O=S(=O)(NCc1csc(-c2cccnc2)n1)c1ccc(Br)cc1	-20	7	38*	-10	1	-11
CSc1ncccc1C(=O)Nc1nc2ccc(Oc3ccccc3)cc2s1	-9	1	47	-7	14	-14
CCn1cnc2cc(NC(=O)c3ccco3)ccc21	7	0	10	11	-9	-7
c1cncc(-c2nc3ccccc3o2)c1	-10	0	10	6	-7	-10
O=C(COC(=O)c1ccccc1Br)NCc1ccccc1	-10	0	8	12	-12	-14
C=CCN(C(=O)CNC(=O)c1ccco1)C(C(=O)NC1CCCCC1)c1ccc(OC)cc1 (centres undefined)	-12	0	32	-6	9	-25
Cc1c(C(=O)NCc2cccc(C(F)(F)F)c2)sc(=O)n1Cc1cccc(F)c1	.	0	.	3	-5	.
COc1ccc(-c2cc(=Nc3c(C)n(C)n(-c4ccccc4)c3=O)c3ccccc3o2)cc1	-10	1	55*	-5	3	-12

Assay outcomes: PubChem, The Scripps Research Institute Molecular Screening Center
